Source: paper PMC8302237 (CPT: Pharmacometrics & Systems Pharmacology, 2021)

Assays:
[1] = assay type: in vivo, human; conditions: for dose proportionality of PK: p.o. tablet dosing
Outline: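 Plasma parent, M5 and M6 concentration-time data came from clinical studies. In healthy volunteers, dosing was i.v., 150–600 mg single-dose tablet p.o., or 300–750 mg multiple-dose tablet. In HCV patients, dosing was 50–300 mg single-dose or 50–400 mg multiple-dose capsule, or 300–450 mg multiple-dose tablet; 450 mg once daily gave Day 7 profiles with washout. Itraconazole DDI: healthy volunteers; HCV patients received 300 mg multiple-dose tablet plus 200 mg multiple-dose itraconazole.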

Minimal PBPK model = assay type: in vivo, human

Row | effect of itraconazole coadministration on early metabolite profile ([1]; itraconazole DDI, plasma) | dose proportionality of PK [1] | share of unabsorbed uprifosbuvir dose metabolized into M5 (Minimal PBPK model; gut) [%] | share of unabsorbed uprifosbuvir dose metabolized into M6 (Minimal PBPK model; gut) [%] | share of unabsorbed uprifosbuvir dose metabolized into pseudo-M4 (Minimal PBPK model; gut) [%] | unabsorbed fraction of uprifosbuvir dose (metabolized in gut) (Minimal PBPK model; p.o., based on the model) [%] | uprifosbuvir dose estimated to reach the liver unchanged (Minimal PBPK model; p.o., based on the model) | effect of itraconazole coadministration on uprifosbuvir exposure ([1]; itraconazole DDI study, plasma) | SMILES | effect of itraconazole coadministration on uprifosbuvir tmax ([1]; itraconazole DDI study, plasma)
1 | first M6 peak was almost absent | not dose proportional | – | – | – | – | – | – | C[C@@]1(Cl)[C@H](O)[C@@H](CO)O[C@H]1n1ccc(=O)[nH]c1=O [M6] | –
2 | – | dose proportional | 11 | 52 | 37 | 86 | about 14% | large increase in uprifosbuvir exposure | CC(C)OC(=O)[C@@H](C)N[P@@](=O)(OC[C@H]1O[C@@H](n2ccc(=O)[nH]c2=O)[C@](C)(Cl)[C@@H]1O)Oc1ccccc1 [uprifosbuvir] | delayed time to reach maximum uprifosbuvir plasma concentration
